Columns and labels:
Assay type in all cases: functional
Culex pipiens pallens [1] = assay: Larvicidal activity against fourth-instar larval stage of Culex pipiens pallens (mosquito) assessed as mortality at 2 mg/l at 25 +/-1 degC measured after 8 days; details: 192 h
Method in brief: (§1)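 Insects were laboratory-reared and the bioassay was repeated at 25 ± 1 °C as statistics required. Larvae were scored dead or alive, and mortality was corrected with Abbott's formula. Results are given as percentage mortality on a 0–100 scale, where 0 is no activity and 100 is total kill. Hexaflumuron was run under the same conditions as the reference.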

Mythimna separata [2] = assay: Larvicidal activity against fourth-instar larval stage of Mythimna separata (Oriental armyworm) in compound pretreated corn leaves assessed as mortality at 100 mg/l at 25 +/-1 degC measured after 4 days; method in brief: as §1
Mythimna separata [3] = assay: Larvicidal activity against fourth-instar larval stage of Mythimna separata (Oriental armyworm) in compound pretreated corn leaves assessed as mortality at 200 mg/l at 25 +/-1 degC measured after 4 days; method in brief: as §1
Culex pipiens pallens [4] = assay: Larvicidal activity against fourth-instar larval stage of Culex pipiens pallens (mosquito) assessed as mortality at 1 mg/l at 25 +/-1 degC measured after 8 days; details: 192 h; method in brief: as §1
Mythimna separata [5] = assay: Larvicidal activity against fourth-instar larval stage of Mythimna separata (Oriental armyworm) in compound pretreated corn leaves assessed as mortality at 50 mg/l at 25 +/-1 degC measured after 4 days; method in brief: as §1
Mythimna separata [6] = assay: Larvicidal activity against fourth-instar larval stage of Mythimna separata (Oriental armyworm) in compound pretreated corn leaves assessed as mortality at 10 mg/l at 25 +/-1 degC measured after 4 days; method in brief: as §1
Mythimna separata [7] = assay: Larvicidal activity against fourth-instar larval stage of Mythimna separata (Oriental armyworm) in compound pretreated corn leaves assessed as mortality at 25 mg/l at 25 +/-1 degC measured after 4 days; method in brief: as §1
Culex pipiens pallens [8] = assay: Larvicidal activity against fourth-instar larval stage of Culex pipiens pallens (mosquito) assessed as mortality at 0.25 mg/l at 25 +/-1 degC measured after 8 days; details: 192 h; method in brief: as §1

Compound: O=C(NC(=O)c1c(F)cccc1F)Nc1ccc(Oc2c(Cl)cc(Cl)cc2Cl)nn1
- mortality at 2 µg/mL (Culex pipiens pallens [1]): 20%
- mortality at 100 µg/mL (Mythimna separata [2]): 10%

Compound: Cc1ccc(Oc2ccc(NC(=O)NC(=O)c3c(F)cccc3F)nn2)cc1
- mortality at 2 µg/mL (Culex pipiens pallens [1]): 0%
- mortality at 200 µg/mL (Mythimna separata [3]): 0%

Compound: O=C(NC(=O)c1c(F)cccc1F)Nc1ccc(Oc2ccc(Br)cc2)nn1
- mortality at 1 µg/mL (Culex pipiens pallens [4]): 90%
- mortality at 2 µg/mL (Culex pipiens pallens [1]): 100%
- mortality at 200 µg/mL (Mythimna separata [3]): 30%

Compound: CC(C)Oc1ccc(NC(=O)NC(=O)c2c(F)cccc2F)nn1
- mortality at 2 µg/mL (Culex pipiens pallens [1]): 10%
- mortality at 50 µg/mL (Mythimna separata [5]): 70%
- mortality at 100 µg/mL (Mythimna separata [2]): 100%
- mortality at 200 µg/mL (Mythimna separata [3]): 100%

Compound: O=C(NC(=O)c1c(F)cccc1F)Nc1ccc(OCC(F)(F)F)nn1
- mortality at 1 µg/mL (Culex pipiens pallens [4]): 30%
- mortality at 10 µg/mL (Mythimna separata [6]): 80%
- mortality at 25 µg/mL (Mythimna separata [7]): 100%

Compound: O=C(NC(=O)c1c(F)cccc1F)Nc1ccc(Oc2ccc(Cl)cc2Cl)nn1
- mortality at 2 µg/mL (Culex pipiens pallens [1]): 60%
- mortality at 200 µg/mL (Mythimna separata [3]): 20%

Compound: CCOc1ccc(NC(=O)NC(=O)c2c(F)cccc2F)nn1
- mortality at 2 µg/mL (Culex pipiens pallens [1]): 20%
- mortality at 50 µg/mL (Mythimna separata [5]): 80%
- mortality at 100 µg/mL (Mythimna separata [2]): 100%
- mortality at 200 µg/mL (Mythimna separata [3]): 100%

Compound: O=C(NC(=O)c1c(F)cccc1F)Nc1ccc(Sc2ccccc2)nn1
- mortality at 200 µg/mL (Mythimna separata [3]): 20%

Compound: Cc1ccc(NC(=O)NC(=O)c2c(F)cccc2F)nn1
- mortality at 2 µg/mL (Culex pipiens pallens [1]): 20%
- mortality at 200 µg/mL (Mythimna separata [3]): 10%

Compound: O=C(NC(=O)c1c(F)cccc1F)Nc1ccc(Oc2ccccc2Cl)nn1
- mortality at 2 µg/mL (Culex pipiens pallens [1]): 40%
- mortality at 200 µg/mL (Mythimna separata [3]): 20%

Compound: O=C(NC(=O)c1c(F)cccc1F)Nc1cc(Cl)c(OC(F)(F)C(F)F)c(Cl)c1 [HEXAFLUMURON]
- mortality at 0.25 µg/mL (Culex pipiens pallens [8]): 100%
- mortality at 10 µg/mL (Mythimna separata [6]): 80%

Compound: O=C(NC(=O)c1c(F)cccc1F)Nc1ccc(Oc2ccc(Cl)cc2)nn1
- mortality at 2 µg/mL (Culex pipiens pallens [1]): 20%
- mortality at 200 µg/mL (Mythimna separata [3]): 10%

Compound: COc1ccc(Oc2ccc(NC(=O)NC(=O)c3c(F)cccc3F)nn2)cc1
- mortality at 2 µg/mL (Culex pipiens pallens [1]): 10%
- mortality at 200 µg/mL (Mythimna separata [3]): 10%

Compound: CCCCSc1ccc(NC(=O)NC(=O)c2c(F)cccc2F)nn1
- mortality at 50 µg/mL (Mythimna separata [5]): 90%
- mortality at 100 µg/mL (Mythimna separata [2]): 100%
- mortality at 200 µg/mL (Mythimna separata [3]): 100%

Compound: O=C(NC(=O)c1c(F)cccc1F)Nc1ccc(OCc2ccc(Cl)cc2)nn1
- mortality at 2 µg/mL (Culex pipiens pallens [1]): 10%
- mortality at 200 µg/mL (Mythimna separata [3]): 10%
